In the library only some 5.5% were active in any assay of this set; here they are far more common.
WT yeast gro inh – growth inhibition of WT yeast, mitochondrial fusion screen; mitochondrial fusion phenotypic screen, WT strain; AID 1362; actives 2.1% (n = 190,000); inhibition, % at 10 µM; in the data active = inhibition above about 58%; tested in S. cerevisiae
Yeast life ext – extends the lifespan of yeast; S. cerevisiae growth with nicotinamide, OD615; deaD strain in restrictive glucose medium; inhibition of the nicotinamide effect, % at 10 µM; actives 0.68% (n = 130,000); AID 775;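 active = inhibition above a set limit, placed 3 SD over the median of all compounds, cut at about 26% in these data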;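 also: 0% = nicotinamide-treated wells and 100% = cells grown without nicotinamide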
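Test system – modified budding yeast, DeaD strain · Compound – single dose 10 µM compound, 0.25% DMSO · Times – culture preincubation 4 h, compound exposure 48 h, both 30 °C · Detection – optical density (absorbance) at 615 nm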
RAM network inh – inhibitors of the yeast RAM network | inhibition, % at 50 µM | AID 868 | S. cerevisiae dse1pr::URA3 reporter, 5-FOA growth OD615, 2 d; analog-sensitive cbk1-as2 kinase mutant strain | actives 1.8% (n = 190,000);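 active = inhibition above a set limit, 3 SD over mean compound inhibition, cut at about 8.4% in these data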;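 also: 0% = DMSO-only wells with no growth and 100% = 10 µM 1-NA-PP1 full growth; inhibition rescues growth on 5-FOA so higher OD means more RAM inhibition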
KCC2 mod – KCC2 (human) Cl- transport modulation | KCC2 cells, thallium flux FluoZin-2 fluorescence | B-score of Tl+ flux slope (higher = more flux/activation; lower = inhibition) at 10 µM | Q9H2X9 | actives 2.2% (n = 190,000) | AID 1456;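 active = thallium flux slope and its plate-corrected score both differing from the plate sample mean at a set confidence after two filtering rounds, in either direction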;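 also: slope of fluorescence scaled to starting intensity during 10 to 20 s after thallium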
Target sequence (Q9H2X9 whole entry, looked up): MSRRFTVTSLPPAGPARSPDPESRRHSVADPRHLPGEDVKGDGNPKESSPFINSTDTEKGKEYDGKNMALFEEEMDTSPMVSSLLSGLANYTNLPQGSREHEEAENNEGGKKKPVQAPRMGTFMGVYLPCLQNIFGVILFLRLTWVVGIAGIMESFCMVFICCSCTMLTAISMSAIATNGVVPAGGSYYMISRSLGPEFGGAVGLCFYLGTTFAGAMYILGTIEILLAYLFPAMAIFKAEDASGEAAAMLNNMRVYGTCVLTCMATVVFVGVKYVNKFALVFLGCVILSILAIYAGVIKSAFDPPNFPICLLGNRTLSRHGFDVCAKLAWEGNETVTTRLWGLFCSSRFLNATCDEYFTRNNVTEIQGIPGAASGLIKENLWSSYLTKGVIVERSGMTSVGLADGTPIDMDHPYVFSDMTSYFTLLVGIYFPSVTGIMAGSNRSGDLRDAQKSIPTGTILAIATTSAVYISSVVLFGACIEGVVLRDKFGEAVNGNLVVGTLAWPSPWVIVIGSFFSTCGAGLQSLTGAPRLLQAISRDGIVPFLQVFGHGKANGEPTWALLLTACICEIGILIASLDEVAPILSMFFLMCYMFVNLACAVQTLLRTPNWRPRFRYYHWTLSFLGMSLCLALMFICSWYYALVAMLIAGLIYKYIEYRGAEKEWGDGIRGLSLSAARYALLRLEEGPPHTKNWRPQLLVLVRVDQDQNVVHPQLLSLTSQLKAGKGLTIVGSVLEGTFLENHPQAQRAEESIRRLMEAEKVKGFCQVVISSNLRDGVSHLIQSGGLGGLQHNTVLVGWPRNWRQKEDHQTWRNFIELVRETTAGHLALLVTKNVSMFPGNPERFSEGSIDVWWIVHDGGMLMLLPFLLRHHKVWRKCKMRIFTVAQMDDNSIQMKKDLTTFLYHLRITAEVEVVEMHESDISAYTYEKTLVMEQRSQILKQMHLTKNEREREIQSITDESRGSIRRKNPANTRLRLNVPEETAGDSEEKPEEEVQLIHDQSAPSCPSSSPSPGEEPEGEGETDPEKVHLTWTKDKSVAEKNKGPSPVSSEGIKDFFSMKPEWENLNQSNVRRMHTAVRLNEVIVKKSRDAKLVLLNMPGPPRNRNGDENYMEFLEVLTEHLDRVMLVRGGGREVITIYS
Yeast growth inh – yeast BB579 growth reduction in restrictive medium; actives 0.51% (n = 140,000); inhibition, % at 10 µM; S. cerevisiae BB579 growth, OD615, 48 h;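 active = inhibition above a set limit, 3 SD over the mean compound inhibition, cut at about 44% in these data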
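System: DeaD yeast strain BB579; buffer or medium: CSMM-D dextrose restrictive medium; technique: OD at 615 nm; schedule: 4 h cell preincubation, 48 h compound exposure, 30 °C humidified; doses: single 10 µM dose; controls: amphotericin B 10 µg/mL, positive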
KCC2 secondary – KCC2 (human) modulation, secondary assay; HEK293-KCC2, thallium flux, FluoZin2 fluorescence; active compounds read high; actives 15% (n = 3,700); normalised thallium flux (F/F0 slope) at 10 µM; shares compounds with KCC2 mod;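 active = thallium flux slope above the same plate's solvent-only control mean plus 3 SD; inconclusive = the two replicate wells disagree; inactive = no significant difference from solvent-only control wells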
KCC2 bumet counter – thallium flux despite bumetanide block in KCC2 cells, secondary assay 3 | HEK293-KCC2 + bumetanide/ouabain, thallium flux FluoZin2; active compounds read high | actives 49% (n = 3,700) | normalized thallium flux at 10 µM | shares compounds with KCC2 mod;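 active = thallium entry rate above the same plate's blocked-transporter control wells by more than 3 SD; inconclusive = the two repeat wells disagree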;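 also: raw slope of fluorescence over initial fluorescence between 10 and 20 s after thallium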
KCC2 secondary2 – KCC2 (human) modulation, second secondary assay; shares compounds with KCC2 mod; HEK293-KCC2, thallium flux FluoZin2 fluorescence; actives lie on both sides; F/F0 rise rate, 10–20 s post-thallium; normalized thallium flux at 10 µM; actives 23% (n = 3,700); AID 1715;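 active = thallium flux slope more than 3 SD above or below the plate's solvent-only control mean, mostly below; inconclusive = the two repeat wells disagreed; inactive = no significant shift from solvent-only controls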;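 also: raw slope with 0.1% DMSO as baseline and bumetanide as block control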
HEK293 Tl flux – parental HEK flux effect, counter-screen; shares compounds with KCC2 mod; HEK293 parental cells, thallium flux FluoZin2, ouabain; baseline-ratio fluorescence slope, 10–20 s after thallium; thallium flux rate (normalised fluorescence) at 10 µM; actives 46% (n = 3,700);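 active = thallium flux rate significantly above the same plate's solvent-only control wells, beyond their mean plus 3 SD; inconclusive = the two replicate wells gave conflicting results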
KCC2 ouabain – confirmation of human KCC2 modulators with ouabain. shares compounds with KCC2 mod. HEK293-KCC2, thallium flux FluoZin2 fluorescence; bidirectional: low = inhibitor, high = activator. raw Tl+ flux slope (below DMSO = inhibition, above = activation) at 10 µM. actives 48% (n = 3,700);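 active = thallium flux slope beyond 3 SD from same-plate DMSO control mean in most replicates, usually higher, sometimes lower; inconclusive = repeat tests gave conflicting results; inactive = no significant difference from controls in most replicates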;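 also: slope of initial-normalized fluorescence between seconds 10 and 20 after thallium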
HEK counter2 – parental HEK flux effect, counter-screen 2; thallium flux slope at 10 µM; shares compounds with KCC2 mod; actives 33% (n = 3,700); HEK293 parental, thallium flux FluoZin-2 fluorescence slope; AID 1718;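 active = thallium flux slope above the same plate's solvent-control mean plus 3 SD in both duplicate wells; inconclusive = duplicate wells that disagreed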;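 also: run without ouabain in cells lacking the KCC2 cotransporter; slope of fluorescence scaled to its starting value between 10 and 20 s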
* hit, by the source's call.

Cc1ccc(S(=O)(=O)N2CCC(C(=O)N3Cc4ccccc4C3)CC2)cc1 was read as WT yeast gro inh -6, Yeast life ext -6, RAM network inh 1, KCC2 mod -0.13 and Yeast growth inh -22.
`CCn1ncc(Br)c1C(=O)Nc1ccc(C(=O)OC(C)C)cc1` gave WT yeast gro inh 20, Yeast life ext -17, RAM network inh 2, KCC2 mod 5.3*, Yeast growth inh -36, KCC2 secondary 0.0081, KCC2 bumet counter 0.0066, KCC2 secondary2 0.033, HEK293 Tl flux 0.0074, KCC2 ouabain 0.021 and HEK counter2 0.011.
C/C(=N\NC(=O)CCn1nnc2ccccc21)c1ccco1 was read as KCC2 mod 0.095.
`Cc1cccc(NC(=S)NNC(=O)c2ccccc2OC(F)F)c1` gave WT yeast gro inh 10, Yeast life ext -19, RAM network inh 1, KCC2 mod 13*, Yeast growth inh 13, KCC2 secondary 0.0091, KCC2 bumet counter 0.026*, KCC2 secondary2 0.03, HEK293 Tl flux 0.012*, KCC2 ouabain inconclusive and HEK counter2 0.011*.
CN(C)c1ccc(C(=O)OCC(=O)NCC2CCCO2)cc1 (stereo not drawn) was read as WT yeast gro inh 22, Yeast life ext -20, RAM network inh 1, KCC2 mod 0.83 and Yeast growth inh 11.
Screening S=C(NCCc1ccccc1)N/N=C/c1cccc(Cl)c1Cl returned WT yeast gro inh 9, Yeast life ext -4, RAM network inh 0, KCC2 mod 4.4*, Yeast growth inh -53, KCC2 secondary 0.0061, KCC2 bumet counter 0.013*, KCC2 secondary2 0.039*, HEK293 Tl flux 0.011*, KCC2 ouabain 0.03* and HEK counter2 0.011.
Cc1ccc(NC(=O)C2CCCO2)cc1[N+](=O)[O-] (stereo not drawn) was read as WT yeast gro inh 2, Yeast life ext -6, RAM network inh 1, KCC2 mod -0.23 and Yeast growth inh -24.
For O=c1c2cc(Br)ccc2[nH]c(=S)n1Cc1ccccn1 the results were WT yeast gro inh -3, Yeast life ext 3, RAM network inh 6, KCC2 mod 35*, Yeast growth inh -22, KCC2 secondary inconclusive, KCC2 bumet counter 0.071*, KCC2 secondary2 0.044*, HEK293 Tl flux 0.046*, KCC2 ouabain 0.057* and HEK counter2 0.021*.
For CC(C)CC(c1nnnn1Cc1cccs1)N1CCN(c2nc3ccccc3s2)CC1 (stereo not drawn) the results were WT yeast gro inh 0, RAM network inh 6, KCC2 mod -5.1*, Yeast growth inh -27, KCC2 secondary 0.006, KCC2 bumet counter 0.005, KCC2 secondary2 inconclusive, HEK293 Tl flux 0.0076, KCC2 ouabain inconclusive and HEK counter2 0.011.
Screening CC12CCC(C(=O)Nc3ccccc3)(C(Br)C1=O)C2(C)C (stereo not drawn) returned WT yeast gro inh -5, Yeast life ext 10, RAM network inh 0, KCC2 mod -0.24 and Yeast growth inh -34.
Screening Cc1ccc2nc(N/C(=N/S(=O)(=O)c3ccc(F)cc3F)c3ccccc3)sc2c1 returned WT yeast gro inh 22, RAM network inh 3, KCC2 mod 21*, KCC2 secondary 0.016, KCC2 bumet counter 0.0094*, KCC2 secondary2 0.03, HEK293 Tl flux 0.0096*, KCC2 ouabain 0.019 and HEK counter2 inconclusive.
For O=C(CSc1nnc(COc2cccc3cccnc23)o1)c1ccc(F)cc1 the results were WT yeast gro inh 11, Yeast life ext -6, RAM network inh 0, Yeast growth inh -36, KCC2 secondary 0.0067, KCC2 bumet counter 0.0052, KCC2 secondary2 0.033, HEK293 Tl flux 0.0035, KCC2 ouabain 0.015* and HEK counter2 0.011.
CCOc1ccc(CN2CCN(C3CCSCC3)CC2CCO)cc1 (stereo not drawn) was read as WT yeast gro inh 2, RAM network inh -2 and KCC2 mod 1.2.
For Cc1cc(N(CC(=O)NC(C)C)S(C)(=O)=O)ccc1Br the results were WT yeast gro inh 5, Yeast life ext -3, RAM network inh 0, KCC2 mod -0.026 and Yeast growth inh 10.
Screening CCN=c1scc(-c2ccc(F)cc2)n1/N=C/c1ccccn1 returned WT yeast gro inh 48, RAM network inh -1, KCC2 mod -5.7*, KCC2 secondary 0.0052, KCC2 bumet counter 0.0044, KCC2 secondary2 0.023*, HEK293 Tl flux inconclusive, KCC2 ouabain 0.014* and HEK counter2 0.011.
Screening N#CC1=C(N)NC(SCc2ccc(F)cc2)=C(C#N)C12CCCCC2 returned WT yeast gro inh 9, Yeast life ext -10, RAM network inh 4, KCC2 mod -3.1, Yeast growth inh -14, KCC2 secondary 0.0065, KCC2 bumet counter 0.0043, KCC2 secondary2 0.024*, HEK293 Tl flux inconclusive, KCC2 ouabain inconclusive and HEK counter2 0.011.
CCC(=O)Oc1ccc(C(=O)Nc2ccc3c(c2)OCO3)cc1 was read as WT yeast gro inh 18, RAM network inh 2 and KCC2 mod 0.22.
`CCCCCC(=O)NNC(=O)c1c(O)c2ccccc2n(CC)c1=O` gave WT yeast gro inh -14, RAM network inh 3, KCC2 mod 3.5*, KCC2 secondary 0.0062, KCC2 bumet counter 0.014*, KCC2 secondary2 0.033, HEK293 Tl flux 0.013*, KCC2 ouabain inconclusive and HEK counter2 0.015*.
Screening C=CCn1c(SCC#N)nc2c(c1=O)C(C)(C)Cc1ccccc1-2 returned WT yeast gro inh 21, Yeast life ext -17, RAM network inh 4, KCC2 mod -0.13, Yeast growth inh -14, KCC2 secondary 0.0061, KCC2 bumet counter 0.005, KCC2 secondary2 0.031, HEK293 Tl flux inconclusive, KCC2 ouabain 0.018 and HEK counter2 0.009.
`Cc1ccc(NC(=O)C(C)c2ccc([N+](=O)[O-])cc2)cc1Cl` (stereo not drawn) gave WT yeast gro inh 54, Yeast life ext -9, RAM network inh -1, KCC2 mod 0.0015 and Yeast growth inh -15.

Screens deposited in PubChem BioAssay by several laboratories.
